From ChEMBL document CHEMBL4619810, “Fluorescent H2 Receptor Squaramide-Type Antagonists: Synthesis, Characterization, and Applications” (ACS Med Chem Lett, 2020)
The source made the active and inactive calls. The rule behind the calls is not given here.

Legend:
HEK-293T [1] = experiment: Cytotoxicity against human HEK293T cells assessed as reduction in cell viability at 500 nM incubated for 90 mins by flow cytometry analysis; assay type: cell-based; settings: 1.5 h, 0.5 µM
Histamine H2 receptor [2] = molecular target: T1, Histamine H2 receptor (Homo sapiens, UniProt P25021); experiment: Binding affinity to human H2R expressed in human HEK293T cells incubated for 60 mins by automated cell imaging analysis; assay type: cell-based, HEK-293T
T1 sequence (P25021 whole entry): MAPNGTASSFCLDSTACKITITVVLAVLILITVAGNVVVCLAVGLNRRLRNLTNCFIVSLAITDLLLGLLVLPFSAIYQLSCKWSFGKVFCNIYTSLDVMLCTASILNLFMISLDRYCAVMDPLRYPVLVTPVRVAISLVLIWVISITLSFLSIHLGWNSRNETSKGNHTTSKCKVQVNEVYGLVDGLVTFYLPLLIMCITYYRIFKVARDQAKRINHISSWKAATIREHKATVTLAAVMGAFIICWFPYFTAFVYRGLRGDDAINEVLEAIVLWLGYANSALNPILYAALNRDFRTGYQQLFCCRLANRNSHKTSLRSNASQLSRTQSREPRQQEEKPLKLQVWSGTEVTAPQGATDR

Histamine H2 receptor [3] = molecular target: T1, Histamine H2 receptor; experiment: Binding affinity to human H2R expressed in human HEK293T cells incubated for 60 mins by imaging flow cytometry analysis; assay type: cell-based, HEK-293T; settings: for Ka: HEK-293T
Histamine H2 receptor [4] = molecular target: T1, Histamine H2 receptor; experiment: Binding affinity to human H2R expressed in human HEK293T cells incubated for 90 mins by flowcytometry; assay type: cell-based, HEK-293T
Procedure, shortened: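 Flow cytometric saturation binding of fluorescent ligands on suspended HEK293T-hH2R-qs5 cells, 90 min incubation; pKd reported as mean ± SEM from three independent experiments, each in duplicate.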

Histamine H2 receptor [5] = molecular target: T1, Histamine H2 receptor; experiment: Displacement of [3H]UR-DE257 from Gsalphas-coupled human H2R expressed in baculovirus infected Sf9 cells incubated for 60 mins by scintillation counting method
HEK-293T [6] = experiment: Cytotoxicity against human HEK293T cells assessed as reduction in cell viability at 500 nM incubated for 60 mins by H33342 staining based imaging analysis; settings: 1 h, 0.5 µM
Histamine H2 receptor [7] = molecular target: T1, Histamine H2 receptor; settings: Sf9
Histamine H2 receptor [8] = molecular target: T1, Histamine H2 receptor; experiment: Binding affinity to H2R in human HEK293T cell membrane assessed as drug localization at 100 nM incubated for 20 mins by confocal microscopy analysis; assay type: cell-based; settings: HEK-293T
Procedure, shortened: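 Live HEK293T-hH2R-qs5 cells exposed to fluorescent ligand at 100 nM, 20 min, room temperature; receptor binding at the cell membrane visualized by confocal laser scanning microscopy (63x/1.40 oil immersion objective).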

Histamine H2 receptor [9] = molecular target: T1, Histamine H2 receptor; experiment: Binding affinity to H2R in human HEK293T cell membrane assessed as drug localization at 100 nM in presence of famotidine incubated for 20 mins by confocal microscopy analysis; assay type: cell-based; settings: HEK-293T
Procedure, shortened: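 HEK293T-hH2R-qs5 cells incubated with fluorescent ligand (100 nM) for 20 min at rt in the presence of famotidine (300-fold excess) to define nonspecific binding; membrane localization imaged by confocal laser scanning microscopy, 63x/1.40 oil objective.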

Histamine H2 receptor [10] = molecular target: T1, Histamine H2 receptor; experiment: Binding affinity to H2R in human HEK293T cell membrane assessed as drug localization at 250 nM incubated for 60 mins followed by compound washoff by confocal microscopy analysis; assay type: cell-based; settings: HEK-293T
Procedure, shortened: (§1)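 Adherent HEK293T-hH2R-qs5 cells incubated with fluorescent ligand 60 min at rt, then washed; Hoechst 33342 nuclear counterstain; famotidine (300-fold excess) defines nonspecific binding; membrane localization imaged by automated cell imaging.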

Histamine H2 receptor [11] = molecular target: T1, Histamine H2 receptor; experiment: Agonist activity at human H2R expressed in human HEK293T cells assessed as effect on beta-arrestin2 recruitment incubated for 60 mins by brightglo-reagent based assay; assay type: cell-based; settings: HEK-293T
HEK-293T [12] = experiment: Cytotoxicity against human HEK293T cells assessed as reduction in cell viability at 1000 nM incubated for 60 mins by H33342 staining based imaging analysis; settings: 1 h, 1 µM
Histamine H2 receptor [13] = molecular target: T1, Histamine H2 receptor; experiment: Binding affinity to H2R in human HEK293T cell membrane assessed as drug localization at 75 nM incubated for 60 mins followed by compound washoff by confocal microscopy analysis; assay type: cell-based; settings: HEK-293T; procedure, shortened: as §1
HEK-293T [14] = experiment: Cytotoxicity against human HEK293T cells assessed as reduction in cell viability at 100 nM incubated for 90 mins by flow cytometry analysis; assay type: cell-based; settings: 1.5 h, 0.1 µM
HEK-293T [15] = experiment: Cytotoxicity against human HEK293T cells assessed as reduction in cell viability at 150 nM incubated for 60 mins by H33342 staining based imaging analysis; settings: 1 h, 0.15 µM
Histamine H2 receptor [16] = molecular target: T1, Histamine H2 receptor; experiment: Binding affinity to human H2R expressing Sf9 cells incubated for 60 mins by microbeta scintillation counter method
HEK-293T [17] = experiment: Cytotoxicity against human HEK293T cells assessed as reduction in cell viability at 3000 nM incubated for 60 mins by H33342 staining based imaging analysis; settings: 1 h, 3 µM
Histamine H2 receptor [18] = molecular target: T1, Histamine H2 receptor; experiment: Binding affinity to H2R in human HEK293T cell membrane assessed as drug localization at 500 nM incubated for 60 mins followed by compound washoff by confocal microscopy analysis; assay type: cell-based; settings: HEK-293T; procedure, shortened: as §1
Histamine H2 receptor [19] = molecular target: T1, Histamine H2 receptor; experiment: Binding affinity to H2R (unknown origin)
HEK-293T [20] = experiment: Cytotoxicity against human HEK293T cells assessed as reduction in cell viability at 3500 nM incubated for 90 mins by flow cytometry analysis; assay type: cell-based; settings: 1.5 h, 3.5 µM
HEK-293T [21] = experiment: Cytotoxicity against human HEK293T cells assessed as reduction in cell viability at 3000 nM incubated for 90 mins by flow cytometry analysis; assay type: cell-based; settings: 1.5 h, 3 µM
Histamine H2 receptor [22] = molecular target: Histamine H2 receptor (Rattus norvegicus, UniProt P25102); experiment: Displacement of [125I]-aminopotentidine from rat H2R expressed in human COS7 cells incubated for 90 mins gamma counting method; assay type: cell-based, COS-7
Chain of Histamine H2 receptor (Rattus norvegicus, UniProt P25102) (P25102 whole entry): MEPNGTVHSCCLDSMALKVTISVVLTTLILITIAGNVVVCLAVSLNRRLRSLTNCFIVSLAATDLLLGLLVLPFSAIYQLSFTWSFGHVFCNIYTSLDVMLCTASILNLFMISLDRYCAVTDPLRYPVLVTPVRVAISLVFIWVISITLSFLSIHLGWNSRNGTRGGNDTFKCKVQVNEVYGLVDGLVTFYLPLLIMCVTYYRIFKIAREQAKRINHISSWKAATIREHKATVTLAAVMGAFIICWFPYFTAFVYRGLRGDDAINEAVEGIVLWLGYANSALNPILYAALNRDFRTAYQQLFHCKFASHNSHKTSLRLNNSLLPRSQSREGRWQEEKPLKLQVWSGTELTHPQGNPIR

SMILES | Kd (Histamine H2 receptor [2]) [nM] | Kd (Histamine H2 receptor [4]) [nM] | Ki (Histamine H2 receptor [5]) [nM] | pKb (Histamine H2 receptor [7]) | Activity (Histamine H2 receptor [11]) | Activity (HEK-293T [1]) | further results
[3H]CC([3H])C(=O)NCCCCCCNc1c(NCCCOc2cccc(CN3CCCCC3)c2)c(=O)c1=O (centres undefined) |  |  |  |  |  |  | Kd (Histamine H2 receptor [16]): 31 nM
CC1(C)C(/C=C/C=C/C=C2\N(CCCCCC(=O)NCCCCCCNc3c(NCCCOc4cccc(CN5CCCCC5)c4)c(=O)c3=O)c3cc(S(=O)(=O)O)ccc3C2(C)C)=[N+](CCCCS(=O)(=O)[O-])c2ccccc21.O=C(O)C(F)(F)F.O=C(O)C(F)(F)F | 447 |  | 1320 |  |  |  | Activity (HEK-293T [17]): Non-Toxic; Activity (Histamine H2 receptor [18]): Active
CC1(C)C(/C=C/C=C/C=C2\N(CCCCCC(=O)NCCCCCNc3c(NCCCOc4cccc(CN5CCCCC5)c4)c(=O)c3=O)c3ccccc3C2(C)C)=[N+](CCCCS(=O)(=O)[O-])c2ccccc21 |  |  |  |  |  |  | pKb (Histamine H2 receptor [19]): 6.89
CC1(C)C(/C=C/C=C/C=C2\N(CCCCCC(=O)NCCCCCCNc3c(NCCCOc4cccc(CN5CCCCC5)c4)c(=O)c3=O)c3ccccc3C2(C)C)=[N+](CCCCS(=O)(=O)[O-])c2ccccc21.O=C(O)C(F)(F)F.O=C(O)C(F)(F)F | 16.2 | 47.9 | 77.6 | 6.49 |  | Non-Toxic | Activity (Histamine H2 receptor [13]): Active; Activity (Histamine H2 receptor [8]): Active; Activity (Histamine H2 receptor [9]): Active; Ka (Histamine H2 receptor [3]): 15000 to 33300 M⁻¹ s⁻¹; Activity (HEK-293T [6]): Non-Toxic
CC1(C)C(/C=C/C=C/C=C2\N(CCCCCC(=O)NCCCCNc3c(NCCCOc4cccc(CN5CCCCC5)c4)c(=O)c3=O)c3ccccc3C2(C)C)=[N+](CCCCS(=O)(=O)[O-])c2ccccc21.O=C(O)C(F)(F)F.O=C(O)C(F)(F)F | 170 | 562 | 324 |  |  |  | Activity (HEK-293T [17]): Non-Toxic; Activity (HEK-293T [21]): Non-Toxic
Cc1cc(/C=C/C=C/c2ccc(N(C)C)cc2)cc(C)[n+]1CCCCCCNc1c(NCCCOc2cccc(CN3CCCCC3)c2)c(=O)c1=O.O=C(O)C(F)(F)F.O=C([O-])C(F)(F)F |  | 14.5 | 19.5 | 7.21 | inactive | Non-Toxic | 
CNc1ccccc1C(=O)NCCN/C(=N\C#N)NCCCOc1cccc(CN2CCCCC2)c1 |  |  |  |  |  |  | Ki (Histamine H2 receptor [22]): < 100 nM
N#CN=C(NCCCCCCCCNc1ccc([N+](=O)[O-])c2n[o+][n-]c12)NCCCOc1cccc(CN2CCCCC2)c1 |  |  |  |  |  |  | Ki (Histamine H2 receptor [22]): < 100 nM

Now from value to compound, other results behind:

Kd (Histamine H2 receptor [2]) [nM] | Kd (Histamine H2 receptor [4]) [nM] | Ki (Histamine H2 receptor [5]) [nM] | pKb (Histamine H2 receptor [7]) | Activity (Histamine H2 receptor [11]) | SMILES | Activity (HEK-293T [1]) | further results
74.1 | 28.2 | 17.8 |  |  | Cc1cc(/C=C/C=C/c2ccc(N(C)C)cc2)cc(C)[n+]1CCCCNc1c(NCCCOc2cccc(CN3CCCCC3)c2)c(=O)c1=O.O=C(O)C(F)(F)F.O=C([O-])C(F)(F)F | Non-Toxic | Kd (Histamine H2 receptor [3]): 87.1 nM; Activity (HEK-293T [6]): Non-Toxic
89.1 | 18.6 | 17.4 | 7.85 | inactive | Cc1cc(/C=C/C=C/c2ccc(N(C)C)cc2)cc(C)[n+]1CCCCCCCNc1c(NCCCOc2cccc(CN3CCCCC3)c2)c(=O)c1=O.O=C(O)C(F)(F)F.O=C([O-])C(F)(F)F | Non-Toxic | Activity (Histamine H2 receptor [8]): Active; Activity (Histamine H2 receptor [9]): Active; Activity (Histamine H2 receptor [10]): Active; Kd (Histamine H2 receptor [3]): 64.6 nM; Ka (Histamine H2 receptor [3]): 71700 M⁻¹ s⁻¹; Activity (HEK-293T [12]): Non-Toxic
15.1 | 12.9 | 21.4 | 7.73 | inactive | C[N+]1=C(/C=C/C=C/C=C2\N(CCCCCC(=O)NCCCCCCNc3c(NCCCOc4cccc(CN5CCCCC5)c4)c(=O)c3=O)c3ccccc3C2(C)C)C(C)(C)c2ccccc21.O=C(O)C(F)(F)F.O=C([O-])C(F)(F)F |  | Activity (Histamine H2 receptor [13]): Active; Activity (HEK-293T [14]): Non-Toxic; Activity (HEK-293T [15]): Non-Toxic; Activity (Histamine H2 receptor [8]): Active; Activity (Histamine H2 receptor [9]): Active; Ka (Histamine H2 receptor [3]): 15000 to 33300 M⁻¹ s⁻¹
120 | 288 | 269 |  |  | C[N+]1=C(/C=C/C=C/C=C2\N(CCCCCC(=O)NCCCCNc3c(NCCCOc4cccc(CN5CCCCC5)c4)c(=O)c3=O)c3ccccc3C2(C)C)C(C)(C)c2ccccc21.O=C(O)C(F)(F)F.O=C([O-])C(F)(F)F |  | Activity (HEK-293T [20]): Non-Toxic; Activity (HEK-293T [6]): Non-Toxic
 |  | 2040 |  | inactive | CC1(C)C(/C=C/C=C/C=C2\N(CCCCCC(=O)NCCCCNc3c(NCCCOc4cccc(CN5CCCCC5)c4)c(=O)c3=O)c3cc(S(=O)(=O)O)ccc3C2(C)C)=[N+](CCCCS(=O)(=O)[O-])c2ccccc21 |  | 
